Laboratory results: ChEMBL document CHEMBL3792376, “Exploiting the Chromone Scaffold for the Development of Inhibitors of Corticosteroid Biosynthesis” (J Med Chem, 2016)

How the values were obtained:
[1] = target: T1, Cytochrome P450 11B1, mitochondrial (Homo sapiens, UniProt P15538); assay: Inhibition of human CYP11B1 expressed in V79 MZh cells using [1,2-3H]-11-deoxycorticosterone as substrate for 6 hrs by HPTLC analysis; type: cell-based, V79MZh
T1 sequence (P15538 whole entry): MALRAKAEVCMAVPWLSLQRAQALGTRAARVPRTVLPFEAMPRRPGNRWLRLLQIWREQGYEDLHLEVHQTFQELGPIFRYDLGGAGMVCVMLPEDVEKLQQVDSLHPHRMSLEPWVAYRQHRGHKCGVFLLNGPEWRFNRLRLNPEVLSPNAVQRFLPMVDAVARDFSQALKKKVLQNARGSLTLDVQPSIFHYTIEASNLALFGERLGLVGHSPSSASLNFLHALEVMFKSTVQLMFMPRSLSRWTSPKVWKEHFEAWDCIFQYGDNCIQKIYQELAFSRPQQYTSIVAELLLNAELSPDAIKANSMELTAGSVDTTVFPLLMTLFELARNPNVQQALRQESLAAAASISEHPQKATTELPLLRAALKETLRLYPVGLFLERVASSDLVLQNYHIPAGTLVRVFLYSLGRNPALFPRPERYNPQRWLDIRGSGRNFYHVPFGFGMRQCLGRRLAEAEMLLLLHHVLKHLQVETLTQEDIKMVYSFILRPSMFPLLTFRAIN
Method in brief: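 Hamster fibroblast V79 MZh cells stably expressing human CYP11B1, grown to confluence in 6-well plates. Radiolabelled deoxycorticosterone at 100 nM, test inhibitor across a concentration range, 6 h incubation. Supernatant extracted with chloroform and centrifuged. Steroids redissolved in chloroform and separated by HPTLC. IC50 is the mean of at least three experiments, relative SD below 25%.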

[2] = target: T2, Cytochrome P450 11B2, mitochondrial (Homo sapiens, UniProt P19099); assay: Inhibition of human CYP11B2 expressed in V79 MZh cells using [1,2-3H]-11-deoxycorticosterone as substrate for 30 mins by HPTLC analysis; type: cell-based, V79MZh
T2 sequence (P19099 whole entry): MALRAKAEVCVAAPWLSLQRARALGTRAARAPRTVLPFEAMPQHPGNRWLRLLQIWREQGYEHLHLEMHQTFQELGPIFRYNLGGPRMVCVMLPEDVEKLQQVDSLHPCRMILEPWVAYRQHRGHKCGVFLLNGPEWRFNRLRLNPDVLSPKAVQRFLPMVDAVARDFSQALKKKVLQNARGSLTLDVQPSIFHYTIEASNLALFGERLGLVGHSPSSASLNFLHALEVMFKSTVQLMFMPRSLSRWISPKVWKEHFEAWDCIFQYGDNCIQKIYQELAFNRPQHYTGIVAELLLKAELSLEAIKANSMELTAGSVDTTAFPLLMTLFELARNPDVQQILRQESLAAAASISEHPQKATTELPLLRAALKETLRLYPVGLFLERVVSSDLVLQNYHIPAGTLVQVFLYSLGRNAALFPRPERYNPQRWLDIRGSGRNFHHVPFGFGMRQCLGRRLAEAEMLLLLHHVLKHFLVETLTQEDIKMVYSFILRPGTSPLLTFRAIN
Method in brief: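 Confluent V79 MZh hamster fibroblasts expressing human CYP11B2, in 6-well plates. Reaction started with [1,2-3H]-11-deoxycorticosterone (100 nM) plus inhibitor at several concentrations and run 30 min. Chloroform extraction of supernatant, then HPTLC of steroids. Mean of ≥3 experiments, relative SD <25%.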

Homo sapiens = species: Homo sapiens; assay: Selectivity index, ratio of IC50 for human CYP11B2 to IC50 for human CYP11B1
Method in brief: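 Calculated as IC50(CYP11B2)/IC50(CYP11B1). Both IC50s come from V79 MZh hamster fibroblasts expressing the human enzyme, with 100 nM radiolabelled deoxycorticosterone: 6 h for 11B1 and 30 min for 11B2. Readout by HPTLC.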

[3] = target: T3, Steroid 17-alpha-hydroxylase/17,20 lyase (Homo sapiens, UniProt P05093); assay: Inhibition of human CYP17 expressed in Escherichia coli co-transfected with rat NADPH-P450 reductase using progesterone as substrate for 30 mins measured as formation of 17alpha-hydroxyprogesterone and 16alpha-hydroxyprogesterone in presence of NADPH
T3 sequence (P05093 whole entry): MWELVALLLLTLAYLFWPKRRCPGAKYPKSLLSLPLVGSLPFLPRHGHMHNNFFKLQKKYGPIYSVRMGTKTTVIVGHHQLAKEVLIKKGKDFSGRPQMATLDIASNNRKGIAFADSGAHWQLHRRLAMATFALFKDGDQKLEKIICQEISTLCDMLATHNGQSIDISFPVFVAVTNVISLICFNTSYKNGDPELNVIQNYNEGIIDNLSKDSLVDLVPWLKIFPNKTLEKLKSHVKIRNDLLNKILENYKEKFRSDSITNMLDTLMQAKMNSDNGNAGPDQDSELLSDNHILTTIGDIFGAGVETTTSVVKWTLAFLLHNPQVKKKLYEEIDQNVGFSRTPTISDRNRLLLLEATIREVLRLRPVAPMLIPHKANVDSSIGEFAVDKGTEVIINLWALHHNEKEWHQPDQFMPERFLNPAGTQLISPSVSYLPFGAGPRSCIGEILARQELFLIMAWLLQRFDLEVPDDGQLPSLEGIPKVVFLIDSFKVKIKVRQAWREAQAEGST
Method in brief: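 Membrane pellet from E. coli co-expressing human CYP17 and rat NADPH-P450 reductase (lysozyme, sonication, 4 °C). Progesterone 25 μM with NADPH-generating system (NADP+, glucose 6-phosphate, G6P dehydrogenase) and inhibitor, preincubated 5 min at 37 °C. Membranes added, 30 min at 37 °C. Acid quench, ethyl acetate extraction. Readout: 17α- and 16α-hydroxyprogesterone formed. Mean of ≥3 runs.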

Aromatase = target: T4, Aromatase (Homo sapiens, UniProt P11511); assay: Inhibition of human placental CYP19 using [1beta-3H]-androstenedione as substrate for 3 hrs measured as formation of [3]H2O in presence of NADPH
T4 sequence (P11511 whole entry): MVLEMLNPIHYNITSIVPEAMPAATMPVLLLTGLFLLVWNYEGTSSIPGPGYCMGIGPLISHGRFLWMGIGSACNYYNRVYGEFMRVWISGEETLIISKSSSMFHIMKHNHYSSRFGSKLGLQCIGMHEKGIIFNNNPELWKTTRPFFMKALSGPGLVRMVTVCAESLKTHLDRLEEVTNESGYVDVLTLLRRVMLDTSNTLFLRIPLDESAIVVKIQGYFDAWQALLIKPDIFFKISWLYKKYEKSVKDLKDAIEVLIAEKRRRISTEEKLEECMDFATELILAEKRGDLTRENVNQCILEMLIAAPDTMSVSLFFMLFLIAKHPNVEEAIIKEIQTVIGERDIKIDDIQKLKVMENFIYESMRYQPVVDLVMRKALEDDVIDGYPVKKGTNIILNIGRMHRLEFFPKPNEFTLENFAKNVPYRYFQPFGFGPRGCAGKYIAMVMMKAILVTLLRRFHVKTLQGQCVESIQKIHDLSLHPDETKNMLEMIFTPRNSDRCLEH
Method in brief: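 Microsomes from fresh human term placenta. [1β-3H]androstenedione 500 nM, NADPH, glucose 6-phosphate and dehydrogenase plus inhibitor in 0.05 M phosphate pH 7.4, preincubated 5 min at 30 °C. Started with microsomal protein and run 3 h. Ethyl acetate stop, HgCl2, dextran-coated charcoal to remove steroids. 3H2O released measured. Mean of ≥3 experiments, RSD <25%.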

[4] = Cytotoxicity against HEK293 cells assessed as cell viability upto 100 times IC50 concentration for 3 hrs by MTT assay; type: cell-based; settings: human, read-out: Activity
Method in brief: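 HEK293 cells in DMEM with 10% FCS, exposed to 0.1 and 1 μM compound for 3 h at 37 °C, 5% CO2, humidified. Then MTT (5 mg/mL stock in PBS) added for a further 3 h. Stopped and lysed with 10% SDS in 0.01 N HCl. Viability from MTT reduction, expressed as % of control.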

## O=c1c(Cc2cccnc2)coc2ccccc12
[1]
  IC50: > 10000 nM
[2]
  IC50: > 10000 nM

## O=c1cc(Cc2cccnc2)oc2ccccc12
[1]
  IC50: > 10000 nM
[2]
  IC50: > 10000 nM

## O=c1c(Cc2cccnc2)coc2cc(F)ccc12
[1]
  IC50: > 10000 nM
[2]
  IC50: > 10000 nM

## O=c1c(Cn2ccnc2)coc2cc(F)ccc12
[1]
  IC50: 86.9 nM
Homo sapiens
  Ratio IC50: 2.5
[2]
  IC50: 214 nM

## O=c1c(Cc2c[nH]cn2)coc2cc(F)ccc12
[3]
  IC50: > 10000 nM
Aromatase
  IC50: 3100 nM
[1]
  IC50: 9.7 nM
[4]
  viability at 3 h: 95%
Homo sapiens
  Ratio IC50: 9.8
[2]
  IC50: 94.9 nM

## COc1ccc2c(=O)cc(Cn3ccnc3)oc2c1
[1]
  IC50: 1600 nM
Homo sapiens
  Ratio IC50: 1.4
[2]
  IC50: 2270 nM

## COc1ccc2c(=O)c(Cn3ccnc3)coc2c1
[1]
  IC50: 372 nM
Homo sapiens
  Ratio IC50: 2.1
[2]
  IC50: 768 nM

## O=c1cc(Cc2cccnc2)oc2cc(F)ccc12
[1]
  IC50: > 10000 nM
[2]
  IC50: > 10000 nM

## COc1ccc2c(=O)cc(Cc3ccncc3)oc2c1
[1]
  IC50: 3600 nM
[2]
  IC50: > 5000 nM

## COc1ccc2c(=O)c(Cc3c[nH]cn3)coc2c1
[3]
  IC50: > 10000 nM
Aromatase
  IC50: 7900 nM
[1]
  IC50: 109 nM
Homo sapiens
  Ratio IC50: 9.8
[2]
  IC50: 1070 nM

## O=c1c(Cn2ccnc2)coc2ccccc12
[1]
  IC50: 180 nM
Homo sapiens
  Ratio IC50: 2.9
[2]
  IC50: 522 nM

## O=c1cc(Cc2ccncc2)oc2ccccc12
[1]
  IC50: 222 nM
Homo sapiens
  Ratio IC50: 5.6
[2]
  IC50: 1240 nM

## O=c1c(Cc2ccncc2)coc2cc(F)ccc12
[3]
  IC50: 6600 nM
Aromatase
  IC50: 5000 nM
[1]
  IC50: 58.1 nM
[4]
  viability at 3 h: 95%
Homo sapiens
  Ratio IC50: 5.3
[2]
  IC50: 317 nM

## COc1ccc2c(=O)cc(Cc3cccnc3)oc2c1
[1]
  IC50: > 10000 nM
[2]
  IC50: > 10000 nM

## O=c1cc(Cn2ccnc2)oc2cc(F)ccc12
[1]
  IC50: 327 nM
Homo sapiens
  Ratio IC50: 1.9
[2]
  IC50: 620 nM

## O=c1c(Cc2ccncc2)coc2ccccc12
[3]
  IC50: 4800 nM
Aromatase
  IC50: 6100 nM
[1]
  IC50: 88.2 nM
Homo sapiens
  Ratio IC50: 10.8
[2]
  IC50: 954 nM

## COc1ccc2c(=O)c(Cc3cccnc3)coc2c1
[1]
  IC50: > 10000 nM
[2]
  IC50: > 10000 nM

## COc1ccc2c(=O)c(Cc3ccncc3)coc2c1
[1]
  IC50: 612 nM
Homo sapiens
  Ratio IC50: 5
[2]
  IC50: 3270 nM

## O=c1cc(Cn2ccnc2)oc2ccccc12
[1]
  IC50: 253 nM
Homo sapiens
  Ratio IC50: 2
[2]
  IC50: 500 nM

## O=c1cc(Cc2ccncc2)oc2cc(F)ccc12
[3]
  IC50: > 10000 nM
Aromatase
  IC50: > 10000 nM
[1]
  IC50: 82.7 nM
Homo sapiens
  Ratio IC50: 7.8
[2]
  IC50: 643 nM

## O=c1c(Cc2c[nH]cn2)coc2ccccc12
[1]
  IC50: 29.5 nM
[4]
  viability at 3 h: 95%
Homo sapiens
  Ratio IC50: 4.1
[2]
  IC50: 121 nM
